# Compound activity as filed in PubChem BioAssay.
# Bim-Mcl-1: inhibitors of Bim-Mcl-1 interaction, human | inhibition, % at 10 µM | actives 0.1% (n = 190,000) | Q07820 | Bead-based flow cytometry, Bim peptide-Mcl-1 binding; in the data active means inhibition above about 40%
# Mcl1-Noxa inh: Mcl-1/Noxa interaction inhibition | Q07820 | TR-FRET Mcl-1/Noxa peptide binding, 2 h | inhibition, % at 21.7 µM | actives 1.5% (n = 220,000);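 active means compounds that cut the protein-peptide binding signal by more than 50% relative to plate controls in a single-dose test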;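 further: His-tagged Mcl-1 with rhodamine Noxa BH3 peptide and terbium anti-His antibody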
# T cell HTS: T cell immune modulators affecting CD8 T cell-vesicle binding | response (vesicle binding), % at 7 µM | AID 2052 | 2C CD8+ T cell-vesicle binding, flow cytometry; active compounds read low | actives 0.068% (n = 330,000);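 active means response, share of CD8 T cells binding vesicles, and their 90th percentile fluorescence all below set limits, cut at about 80% in these data, passing the limit was not always enough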;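 further: values below 100% mean blocked vesicle binding to the CD8+ T cells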
#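 Assay system – 2C mouse CD8+ T cells · Also added – QL9-loaded Drosophila micro-vesicles · Timing – Cell–vesicle co-incubation 1.5 h at 37 °C, staining 20 min on ice · Signal – flow cytometry of vesicle-bound cells · Measure – percent CD8+ FL2 mean versus row control · Controls – Peptide-free naked vesicles (low) and QL9 vesicles with 0.7% DMSO vehicle (high)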
# Mcl1-Bid inh: Mcl-1/Bid interaction inhibition. Q07820. actives 0.97% (n = 220,000). TR-FRET Mcl-1/Bid-Dy647 peptide binding, 1536-well. inhibition, % at 21.7 µM;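 active means compounds that cut the binding signal by more than half at the single screening dose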;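 further: His-tagged Mcl-1 with europium anti-His antibody binding Bid BH3 peptide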
# MCL1-BIM inh: MCL1-BIM-BH3 interaction inhibition (human); Q07820; GST-MCL1 / FITC-Bim-BH3 fluorescence polarization; inhibition, % at 10.9 µM; actives 0.68% (n = 320,000); AID 2057;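 active means inhibition above the mean inhibition of all tested compounds plus 3 SD, set per campaign, cut at about 40% in these data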;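 further: higher means more loss of mP so more displacement of Bim peptide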
# Pemphigus Ab inh: inhibitors of pemphigus antibody binding to human desmoglein-3 | P32926 | DSG3-coupled beads, scFv-anti-DSG3-GFP binding, flow cytometry; active compounds read low | binding (percent of control), % at 10 µM | actives 0.48% (n = 310,000) | AID 588358;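 active means binding more than 3 SD below its plate's average and above zero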;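 further: hits lower antibody fragment binding to DSG3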
# Target sequence (P32926 whole entry, looked up, the tested form may be a part): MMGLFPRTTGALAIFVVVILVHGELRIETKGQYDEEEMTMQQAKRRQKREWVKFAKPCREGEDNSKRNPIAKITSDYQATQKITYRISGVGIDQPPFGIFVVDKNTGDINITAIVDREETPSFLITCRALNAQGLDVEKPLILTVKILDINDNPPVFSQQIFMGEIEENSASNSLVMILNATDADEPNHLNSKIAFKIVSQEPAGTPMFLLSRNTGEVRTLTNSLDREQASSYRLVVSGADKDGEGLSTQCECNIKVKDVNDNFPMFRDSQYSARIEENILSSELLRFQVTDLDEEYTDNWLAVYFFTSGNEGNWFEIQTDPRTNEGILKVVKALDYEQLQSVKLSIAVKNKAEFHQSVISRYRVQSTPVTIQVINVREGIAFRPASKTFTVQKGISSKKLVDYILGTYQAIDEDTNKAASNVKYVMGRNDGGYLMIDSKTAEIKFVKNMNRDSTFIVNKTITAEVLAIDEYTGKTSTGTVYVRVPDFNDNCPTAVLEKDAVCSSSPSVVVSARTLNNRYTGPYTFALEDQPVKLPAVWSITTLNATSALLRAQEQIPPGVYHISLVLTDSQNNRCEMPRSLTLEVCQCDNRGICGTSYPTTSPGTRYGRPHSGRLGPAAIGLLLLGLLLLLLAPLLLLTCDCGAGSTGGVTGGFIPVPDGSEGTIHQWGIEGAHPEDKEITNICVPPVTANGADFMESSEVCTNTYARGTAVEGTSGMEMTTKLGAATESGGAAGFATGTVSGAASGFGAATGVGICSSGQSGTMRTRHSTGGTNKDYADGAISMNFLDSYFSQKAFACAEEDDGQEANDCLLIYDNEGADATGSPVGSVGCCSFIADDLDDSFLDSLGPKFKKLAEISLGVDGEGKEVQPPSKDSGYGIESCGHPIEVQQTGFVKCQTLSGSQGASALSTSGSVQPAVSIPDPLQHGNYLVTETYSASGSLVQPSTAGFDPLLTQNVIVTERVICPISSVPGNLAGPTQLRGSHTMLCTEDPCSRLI
# Hits are given with their value; 0 = inactive; - = no result given. In the library only some 2.3% were active in any assay of this set; here they are far more common.
SMILES,Bim-Mcl-1,Mcl1-Noxa inh,T cell HTS,Mcl1-Bid inh,MCL1-BIM inh,Pemphigus Ab inh
Cc1cc(C)c(S(=O)(=O)N2CCCCC2CCNC(=O)C(=O)NCc2ccco2)c(C)c1 (centres undefined),-,-,0,-,0,0
Cn1cc(C(=O)N/N=C/c2c(O)ccc3ccccc23)ccc1=O,0,58,0,0,0,0
NC(=O)c1ccsc1NC(=O)CSc1nnc(Nc2ccccc2)s1,0,68.7,0,0,0,0
Cn1cnnc1SCC(=O)Nc1ccc(N2CCCCC2)cc1,-,-,0,-,0,0
Cc1cc(NS(=O)(=O)c2ccc(NC(=O)c3ccccc3C)cc2)no1,-,-,0,-,0,0
CC(C)(C)C(=O)[C@@H]1[C@@H]2C(=O)N(c3ccc4c(c3)OCCO4)C(=O)[C@@H]2C2c3ccccc3C=CN21 (some centres undefined),0,0,0,0,0,0
COc1ccc(N2Cc3cccc(C(=O)O)c3C2=O)cc1,0,79,0,0,0,0
O=C(Cn1nnc(-c2ccccc2NC(=O)c2cccs2)n1)Nc1ccccc1,0,0,0,87,0,0
CN(c1ccccc1)S(=O)(=O)c1ccc(C(=O)NCc2ccco2)cc1,-,-,-,-,-,0
COc1ccc(C(=O)CSc2nnc(-c3ccco3)c(-c3ccco3)n2)cc1,0,90.2,-,53.6,-,0
Cc1ccc(S(=O)(=O)N(C)c2ccc(C(=O)NCC(c3ccco3)N3CCCC3)cc2)cc1 (centres undefined),-,-,-,-,-,0
O=C(Nc1cccc(S(=O)(=O)N2CCCCCC2)c1)C1CCN(C(=O)c2ccc(Cl)cc2)CC1,-,-,0,-,0,0
CN(C)S(=O)(=O)c1ccc(C(=O)NCCc2ccco2)cc1,-,-,66.5,-,0,0
CN(CC(=O)Nc1ccccc1Br)C(=O)C1CCN(C(=O)c2ccc(Cl)cc2)CC1,-,-,0,-,0,-
O=C(c1ccccc1)c1ccccc1C(=O)N1CCN(Cc2ccccc2F)CC1,-,-,-,-,-,0
N=C1S/C(=C\c2ccc(-c3ccccc3C(=O)O)o2)C(=O)N1c1ccc2c(c1)OCO2,0,60,-,0,-,0
O=C(OCC(=O)c1ccc(Cl)cc1Cl)c1cnccn1,-,-,0,-,0,-
O=C(c1ccccc1F)N1CCN(Cc2ccccc2F)CC1,0,0,0,59,0,0
CCN1CCN(c2nc(-c3ccncc3)nc3ccccc23)CC1,0,51,0,0,0,-
C=CCNCCCOc1ccc(Cl)cc1Br,0,0,0,76.5,0,0
Cc1csc(NC(=O)C(Cc2ccccc2)n2cccc2)n1 (centres undefined),0,0,0,0,0,0
O=C(CSc1nnc(-c2ccncc2)o1)Nc1cc(Cl)ccc1C(=O)O,-,-,0,-,-,0
C#CCOCCOCCOCCNc1nc(N2CCN(C(=O)Cn3cc(CC(C)O)nn3)CC2)nc(N2CCN(C(=O)[C@H](CCCCN)n3cc(CC(C)O)nn3)CC2)n1 (some centres undefined),-,-,-,-,-,0
Cc1nc2ncnn2c(C)c1CCC(=O)Nc1ccc(S(=O)(=O)N2CCCCCC2)cc1,0,0,0,52,0,-
Cn1c(=O)oc2cc(S(=O)(=O)N3CCC(C(=O)NCC4COc5ccccc5O4)CC3)ccc21 (centres undefined),0,0,0,0,0,-15
SMILES,Bim-Mcl-1,Mcl1-Noxa inh,T cell HTS,Mcl1-Bid inh,MCL1-BIM inh,Pemphigus Ab inh
Cc1nccn1CC(O)COC1CCCCC1 (centres undefined),0,0,0,62.1,0,0
Cc1nc(NC(=O)c2cccc(-c3cc4ccccc4oc3=O)c2)ccc1Br,0,0,0,57.8,0,0
CCNc1nc(C#N)nc2c1ncn2-c1cc(F)cc(F)c1,-,-,0,-,0,0
Nn1c(SCC(=O)N2CCCC2)nnc1-c1cccs1,-,-,-,-,-,0
N#Cc1ccsc1NC(=O)c1cccc([N+](=O)[O-])c1,0,54,0,0,0,0
O=C(Nc1cccc(-c2ccc3nncn3n2)c1)c1ccco1,41.0,0,0,0,0,0
Cc1ccc2c(c1)N/C(=C(\C=C(/Cl)[N+](=O)[O-])[N+](=O)[O-])N2,0,59,0,0,0,-
CCOC(=O)[C@@H]1[C@H]2COc3ccc(Br)cc3[C@@H]2N2C(=O)N(c3cccc(Cl)c3)C(=O)[C@@]12C,-,-,0,-,-,0
